From ChEMBL document CHEMBL5724801, “EUbOPEN Chemogenomics Library - Multiplex” (2024)
Where “and” joins values, the source holds several entries; their conditions need not be identical. Identical values can stand only once.

System: U2OS
Assay: Multiplex assay against U2OS
Assay type: toxicity, cell-based
Settings: human
In short: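 Per cents of healthy-nucleus cells form the tubulin, mitochondrial-mass and membrane-permeability phenotype values. Live cells were stained at seeding with Hoechst33342, BioTracker Green Microtubule Cytoskeleton Dye, MitoTracker Red and Annexin V Alexa Fluor 680. After compound addition they were imaged on a CQ1 microscope at 37°C and 5% CO2, and CellPathfinder machine-learning gating split them into Hoechst high-intensity objects or normal cells, normal cells into healthy, pyknosed or fragmented nuclei, and pyknosed cells into mitotic or apoptotic.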

[1] = 12 h, 1 µM, compound concentration 1 uM
[2] = 12 h, 10 µM, compound concentration 10 uM
[3] = 24 h, 1 µM, compound concentration 1 uM
[4] = 24 h, 10 µM, compound concentration 10 uM
[5] = 48 h, 1 µM, compound concentration 1 uM
[6] = 48 h, 10 µM, compound concentration 10 uM

In the case of `Cc1cc(NC(=O)c2cccc(NC(=O)/C=C/CN(C)C)c2)ccc1Nc1nccc(-c2cccnc2)n1`, the “Population Apoptotic (%)” value [1] is reported as 27.59% and 30.56%, the “Population Fragmented Nuclei (%)” value [1] is reported as 1.96% and 1.23% and the “Population Healthy Nuclei (%)” value [1] is reported as 90.93% and 76.69%. For the same compound, the “Population Hoechst High Intensity Objects (%)” value [1] was 0%, the “Population Membrane Permeable-Phenotype (%)” value [1] was 0.54% and 4% and the “Population Mitochondria Different-Phenotype (%)” value [1] was 0% and 11.2%. For the same compound, the “Population Mitotic Cells (%)” value [1] was 72.41% and 69.44%, the “Population Normal (%)” value [1] was 100% and the “Population Tubulin-Different-Phenotype (%)” value [1] was 1.35% and 1.6%. For the same compound, the “Total Cell Count” value [1] was 408 and 163, the “Population Apoptotic (%)” value [2] was 30.59% and 26% and the “Population Fragmented Nuclei (%)” value [2] was 2.2% and 3.08%. For the same compound, the “Population Healthy Nuclei (%)” value [2] was 71.07% and 58.46%, the “Population Hoechst High Intensity Objects (%)” value [2] was 0% and the “Population Membrane Permeable-Phenotype (%)” value [2] was 61.06% and 84.21%. For the same compound, the “Population Mitotic Cells (%)” value [2] was 69.41% and 74%, the “Population Normal (%)” value [2] was 100% and the “Population Pyknosed Nuclei (%)” value [2] was 26.73% and 38.46%. For the same compound, the “Population Tubulin-Different-Phenotype (%)” value [2] was 71.68% and 55.26%, the “Total Cell Count” value [2] was 318 and 130 and the “Population Apoptotic (%)” value [3] was 35.71% and 38.71%. The “Population Fragmented Nuclei (%)” value [3] was 1.26% and 5.24%, the “Population Healthy Nuclei (%)” value [3] was 91.2% and 80% and the “Population Hoechst High Intensity Objects (%)” value [3] was 0%. For the same compound, the “Population Membrane Permeable-Phenotype (%)” value [3] was 0.79% and 4.17%, the “Population Mitotic Cells (%)” value [3] was 64.29% and 61.29% and the “Population Normal (%)” value [3] was 100%. For the same compound, the “Population Pyknosed Nuclei (%)” value [3] was 7.54% and 14.76%, the “Population Tubulin-Different-Phenotype (%)” value [3] was 0.79% and 1.19% and the “Total Cell Count” value [3] was 557 and 210. The “Population Apoptotic (%)” value [4] was 56.85% and 76.53%, the “Population Fragmented Nuclei (%)” value [4] was 2.51% and 3.51% and the “Population Hoechst High Intensity Objects (%)” value [4] was 0.31% and 0%. The “Population Membrane Permeable-Phenotype (%)” value [4] was 25.44% and 41.67%, the “Population Mitochondria Different-Phenotype (%)” value [4] was 21.93% and 41.67% and the “Population Mitotic Cells (%)” value [4] was 43.15% and 23.47%. The “Population Normal (%)” value [4] was 99.69% and 100%, the “Population Pyknosed Nuclei (%)” value [4] was 61.76% and 85.96% and the “Population Tubulin-Different-Phenotype (%)” value [4] was 54.39% and 58.33%. For the same compound, the “Total Cell Count” value [4] was 320 and 114, the “Population Apoptotic (%)” value [5] was 41.94% and 59.02% and the “Population Fragmented Nuclei (%)” value [5] was 4.41% and 6.54%. The “Population Healthy Nuclei (%)” value [5] was 86.07% and 73.53%, the “Population Hoechst High Intensity Objects (%)” value [5] was 0% and 0.33% and the “Population Membrane Permeable-Phenotype (%)” value [5] was 0.6% and 3.11%. For the same compound, the “Population Mitochondria Different-Phenotype (%)” value [5] was 0% and 7.56%, the “Population Mitotic Cells (%)” value [5] was 58.06% and 40.98% and the “Population Normal (%)” value [5] was 100% and 99.67%. The “Population Pyknosed Nuclei (%)” value [5] was 9.53% and 19.93%, the “Population Tubulin-Different-Phenotype (%)” value [5] was 1.67% and 0.89% and the “Population Apoptotic (%)” value [6] was 92.36% and 96.04%. For the same compound, the “Population Fragmented Nuclei (%)” value [6] was 3.57% and 4%, the “Population Healthy Nuclei (%)” value [6] was 7.14% and 15.2% and the “Population Hoechst High Intensity Objects (%)” value [6] was 0%. The “Population Mitotic Cells (%)” value [6] was 7.64% and 3.96%, the “Population Normal (%)” value [6] was 100% and the “Population Pyknosed Nuclei (%)” value [6] was 89.29% and 80.8%. The “Total Cell Count” value [6] was 308 and 125.
